Experimental data from article PMC3822283 (Nature structural & molecular biology, 2013).

Legend:
[1] = target: p38α; conditions: time resolved FRET, non phospho p38α; ref Zhang et al., 2005; cited from earlier work
[2] = target: T1, p38α (Mus musculus, UniProt P47811); assay: ITC binding to p38α; conditions: for association with p38α by ITC (in words): p38α alone, non phospho
[3] = target: [p38α:TAB1(1-438)]complex (Mus musculus, UniProt P47811); assay: ITC binding to [p38α:TAB1
[4] = tested on: isolated perfused mouse hearts; assay: contractile function of isolated perfused mouse hearts
Outline: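 Langendorff hearts from male C57BL/6 mice (pentobarbital 300mg/kg i.p., heparin 150 units) perfused at 80 mmHg with KHB (95% O2/5% CO2, 37°C). LV balloon EDP set 2-8 mmHg, paced 600 bpm. Inclusion required LVDP ≥60 mmHg and flow 1.5-3.5 ml/min. After 30 min baseline, coded TAT-TAB1 peptides at 15μM recirculated 15 min in 20 mL KHB. Preliminary runs used three concentrations (n=2). Two-way repeated-measures ANOVA, Bonferroni.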

[5] = tested on: IRp38α; assay: IRp38α co-expressed with TAB1 in HEK293 cells; format: cell-based; conditions: Fig. 1c
Outline: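 HEK293 cells were co-transfected with TAB1 and either p38α (HA-tagged, WT) or the gatekeeper mutant IRp38α, then exposed to BIRB793. p38 and TAB1 phosphorylation were read by immunoblot: dual-phospho p38 (Thr180/Tyr182) 1:4,000, total p38 1:15,000, overnight at 4 °C, ECL detection. Quantitation is from three independent transfections as mean ± s.d., analysed by one-way ANOVA with Bonferroni.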

[6] = tested on: p38α; assay: co-transfection of HEK293 cells with TAB1 and p38α, p38 phosphorylation; format: cell-based
[7] = tested on: p38 in hearts expressing the p38α Thr106Met gatekeeper mutant (IRα); assay: p38 activity during global myocardial ischemia, IRα hearts; conditions: IRα mouse hearts, global ischemia 5, 10 and 15 mins; 10 μM
[8] = tested on: p38 in wild-type (WT) hearts; assay: p38 dual phosphorylation during global myocardial ischemia, WT hearts; conditions: WT mouse hearts, global ischemia 5, 10 and 15 mins; 10 μM
[9] = tested on: p38; assay: p38 dual phosphorylation in isolated perfused mouse hearts; conditions: 15 mins exposure; immunoblot, Fig. 6g
[10] = tested on: isolated adult rat cardiac myocytes; assay: viability of adult rat ventricular myocytes; format: cell-based; conditions: ARVMs, later time points; peptides fused to TAT
Outline: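 Laminin-plated adult rat ventricular myocytes in supplemented M199 at 37°C in 5% CO2 were exposed to fluorescein (FAM)-labelled TAT-TAB1(371-416) peptides. They were imaged by confocal microscopy at later time points. Cell death was scored as a rounded cell appearance with homogeneous distribution of the fluorescein label.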

[11] = tested on: p38; assay: p38 activation in adult rat ventricular myocytes; format: cell-based; conditions: ARVMs; peptides fused to TAT; immunoblot, Fig. 6c
Outline: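 Rat ventricular myocytes were washed in M199 with penicillin, streptomycin, 2mM L-carnitine, 5mM creatine and 5mM taurine, pelleted at 100 g for 2 min and plated on laminin at 37°C in 5% CO2. After 1 h, non-adherent cells were removed and TAT-TAB1(371-416) peptides (WT, A/B mutant, scrambled) added in fresh medium. Immunoblots used dual-phospho p38 (Thr180/Tyr182; 1:4,000) and total p38 (1:15,000) antibodies, with ECL detection. One-way ANOVA, Bonferroni.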

[12] = target: T1, p38α; assay: co-expression of p38α and TAB1 in E. coli, p38α phosphorylation; format: cell-based; conditions: western blot; Fig. 1d, 5d; inhibitors 10 μM
Outline: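 Mouse p38α and TAB1 (full-length, 1-438 or 1-418) were co-expressed in E. coli from dual vectors, with p38α in the first MCS and TAB1 in the second. Controls were empty vector and p38α alone.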

[13] = peptides fused to TAT, 15 μM, 15 min, recirculated, n=5 mouse hearts per group

Nc1ncnc2c1ncn2[C@@H]1O[C@H](COP(=O)(O)OP(=O)(O)OP(=O)(O)O)[C@@H](O)[C@H]1O [ATP]
Kd [1]: 13 ± 5.5 mM

Nc1ncnc2c1ncn2[C@@H]1O[C@H](CO[P@](=O)(O)O[P@](=O)(O)O[P@@](=O)(O)S)[C@@H](O)[C@H]1O [ATPγS]
association with p38α by ITC (in words) [2]: no measurable association by ITC
Kd [3]: 5.3 µM
affinity for p38α in the presence of TAB1(1-438) (in words) ([3]; ITC, 1:1 stoichiometry): low μM affinity

Cc1ccc(-n2nc(C(C)(C)C)cc2NC(=O)Nc2ccc(OCCN3CCOCC3)c3ccccc23)cc1 [BIRB796, reference compound]
inhibition of p38α on effects of perfusion with TAB1(371-416) (WT) ([4]; LVDP and coronary flow, numbers per group WT=7 and WT+I=5, Fig. 6h): attenuates the effects of perfusion with TAB1(371-416)
pattern of phosphorylation on inhibitor exposure, IRp38α coexpressed with TAB1 [5]: altered

C[S+]([O-])c1ccc(-c2nc(-c3ccncc3)c(-c3ccc(F)cc3)[nH]2)cc1 (stereo not shown) [SB203580]
effect of inhibitor on TAB1-enhanced p38α dual phosphorylation ([6]; WTp38α, HEK293 cells, Fig. 1b): SB203580-sensitive
p38 activity (phosphorylation of TAB1 and HSP27) with inhibitor [7]: p38 remained active
sensitivity of p38 dual phosphorylation to inhibitor [8]: sensitive

GYGRKKRRQRRRGEMSQPTPTPAPGGRVYPVSAPASSAQSTSKTSVTLSLGAPSQGQMV [TAT-TAB1(371-416A/B)]
maximum concentration that did not cause discernible contractile dysfunction ([4]; isolated mouse heart, preliminary experiments): 15 µM

GYGRKKRRQRRRGEMSQPTPTPAPGGRVYPVSVPYSSAQSTSKTSVTLSLVMPSQGQMV [TAT-TAB1(371-416)]
p38 dual phosphorylation in perfused hearts [9]: p38 dual phosphorylation
coronary flow ([4]; 15 μM, 15 min, recirculated, n=5 mouse hearts per group): reduction in coronary flow
developed pressure [4, 13]: marked reduction in developed pressure
end-diastolic pressure [4, 13]: elevation in the end-diastolic pressure
cell death [10]: cell death
p38 activation [11]: caused p38 activation

TAB1(371-416A/B) (EMSQPTPTPAPGGRVYPVSAPASSAQSTSKTSVTLSLGAPSQGQMV)
association with p38α by ITC (in words) [2]: no binding was detected
p38 activation [11]: but not TAB1(371-416A-B) caused p38 activation

TAB1: TGF-β-activated protein kinase 1 (TAK1) binding protein 1, scaffold protein (EMSQPTPTPAPGGRVYPVSVPYSSAQSTSKTSVTLSLVMPSQGQMV)
p38α dual phosphorylation on co-expression in HEK293 cells ([6]; western blot, three independent transfections): enhanced p38α dual phosphorylation
p38α phosphorylation on co-expression in E. coli [12]: enhanced

B1: TAB1(1-438): recombinant mouse TAB1(1-438), N-terminal HexaHistidine tag and TEV site (protein)
chain: MAAQRRSLLQSEQQPSWTDDLPLCHLSGVGSASNRSYSADGKGTESHPPEDNWLKFRSENNCFLYGVFNGYDGNRVTNFVAQRLSAELLLGQLNTEHTEADVRRVLLQAFDVVERSFLESIDDALAEKASLQSQLPEGVPQHQLPPQYQKILERLKALEREISGGAMAVVAVLLNSKLYVANVGTNRALLCKSTVDGLQVTQLNMDHTTENEDELFRLSQLGLDAGKIKQMGVICGQESTRRIGDYKVKYGYTDIDLLSAAKSKPIIAEPEIHGAQPLDGVTGFLVLMSEGLYKALEAAHGPGQANQEIAAMIDTEFAKQTSLDAVAQAVVDRVKRIHSDTFASGGERAKFCPRHEDMTLLVRNFGYPLGEMSQPTPTPAPGGRVYPVSVPYSSAQSTSKTSVTLSLVMPSQGQMVNGSHSASTLDEATPTLTNQSPT
−TΔS ([2]; 25°C, ΔG = ΔH-TΔS): 5.1 kcal/mol
association with p38α by ITC (in words) [2]: binding affinity in the low micromolar range
